The target of experiment [1] is T1, Atypical chemokine receptor 3 (Homo sapiens, UniProt P25106). Briefly: Inhibition of [125I]SDF-1alpha binding to CXCR7 (unknown origin) expressed in CHO cell membranes incubated for 1 hr by radioligand displacement assay. The essentials:
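Scintillation proximity binding: receptor membranes (10−20 µg/well) on WGA beads (0.25 mg/well) incubated with peptide and [125I]-SDF-1α (0.20 nM for CXCR4, 0.25 nM for CXCR7). Room temperature, 1 h. Bound radioactivity counted 1 min/well. IC50 taken from inhibition of tracer binding.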

Experiment [2] deals with C-X-C chemokine receptor type 4 (Homo sapiens, UniProt P61073). Briefly: Inhibition of [125I]SDF-1alpha binding to CXCR4 (unknown origin) expressed in HEK293 cell membranes incubated for 1 hr by radioligand displacement assay.
The target of experiment [3] is T1, Atypical chemokine receptor 3. Briefly: Agonist activity at CXCR7 (unknown origin) expressed in HEK293E cells co-transfected with receptor-eYFP construct and beta-arrestin2-Rluc assessed as induction of receptor-mediated beta-arrestin recruitment by BRET assay. The experiment is classed as cell-based. The essentials:
(§1)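 Transient co-transfection of HEK293E cells with 1 µg receptor-eYFP plus 0.05 µg β-arrestin2-Rluc, made up to 2 µg/well with empty vector. Cells cultured overnight, seeded on poly(D-lysine) plates and grown 24 h more. Ligand added in BRET buffer (PBS, 0.5 mM MgCl2, 0.01% BSA), 5 min at 37 °C, then coelenterazine h 5 µM final. Read 30 min after ligand addition. Net BRET = YFP (510–550 nm)/Rluc (460–500 nm) minus Rluc-only background.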
For orientation: Arrestin recruitment assays detect the binding of arrestin to an activated receptor.

Experiment [4] concerns the target Atypical chemokine receptor 3 (Homo sapiens, UniProt P25106, D179N). Kind of experiment: Agonist activity at CXCR7 D179N mutant (unknown origin) expressed in HEK293E cells co-transfected with receptor-eYFP construct and beta-arrestin2-Rluc assessed as induction of receptor-mediated beta-arrestin recruitment by BRET assay. The experiment is classed as cell-based. The essentials:
as §1

The target of experiment [5] is Atypical chemokine receptor 3 (Homo sapiens, UniProt P25106, S198R). Kind of experiment: Agonist activity at CXCR7 S198R mutant (unknown origin) expressed in HEK293E cells co-transfected with receptor-eYFP construct and beta-arrestin2-Rluc assessed as induction of receptor-mediated beta-arrestin recruitment by BRET assay. The experiment is classed as cell-based. The essentials: as §1

In experiment [6] the target is Atypical chemokine receptor 3 (Homo sapiens, UniProt P25106, D275N). Briefly: Agonist activity at CXCR7 D275N mutant (unknown origin) expressed in HEK293E cells co-transfected with receptor-eYFP construct and beta-arrestin2-Rluc assessed as induction of receptor-mediated beta-arrestin recruitment by BRET assay. The experiment is classed as cell-based. The essentials:
as §1

The target of experiment [7] is T1, Atypical chemokine receptor 3. Kind of experiment: Agonist activity at wild type CXCR7 (unknown origin) expressed in HEK293E cells co-transfected with receptor-eYFP construct and beta-arrestin2-Rluc assessed as induction of receptor-mediated beta-arrestin recruitment by BRET assay. The experiment is classed as cell-based. In outline:
as §1

Consider 27 molecules from ChEMBL document CHEMBL3580653, “Development of novel CXC chemokine receptor 7 (CXCR7) ligands: selectivity switch from CXCR4 antagonists with a cyclic pentapeptide scaffold” (J Med Chem, 2015).

Usually IC50 stands for the point on the concentration scale where inhibition reaches its midpoint. Higher therefore signals weaker potency in that assay.

SMILES strings stand for the structures. Where a SMILES comes first, the peptide text is derived from it. [ ]: non-standard residue; d: D form. 2Nal = N[C@@H](Cc1ccc2ccccc2c1)C(=O)O; Pip = O=C(O)[C@@H]1CCCCN1; dPip = O=C(O)[C@H]1CCCCN1; βAla = NCCC(=O)O Bounds are passed on as bounds.

Chain of Atypical chemokine receptor 3 (Homo sapiens, UniProt P25106, D179N) (P25106 whole entry D179N): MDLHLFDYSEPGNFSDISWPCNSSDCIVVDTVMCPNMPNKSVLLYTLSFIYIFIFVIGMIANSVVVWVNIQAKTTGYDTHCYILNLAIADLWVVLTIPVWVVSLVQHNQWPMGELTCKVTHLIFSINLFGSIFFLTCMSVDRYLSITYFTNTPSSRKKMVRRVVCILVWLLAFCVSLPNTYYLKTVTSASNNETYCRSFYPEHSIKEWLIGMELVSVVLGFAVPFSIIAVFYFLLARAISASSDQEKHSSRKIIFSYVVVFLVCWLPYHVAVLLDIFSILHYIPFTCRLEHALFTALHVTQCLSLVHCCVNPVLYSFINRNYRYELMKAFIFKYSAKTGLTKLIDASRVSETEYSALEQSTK
T1 sequence (P25106 whole entry): as the sequence (P25106 whole entry D179N) above, with N179D counted along it
Chain of C-X-C chemokine receptor type 4 (P61073 whole entry): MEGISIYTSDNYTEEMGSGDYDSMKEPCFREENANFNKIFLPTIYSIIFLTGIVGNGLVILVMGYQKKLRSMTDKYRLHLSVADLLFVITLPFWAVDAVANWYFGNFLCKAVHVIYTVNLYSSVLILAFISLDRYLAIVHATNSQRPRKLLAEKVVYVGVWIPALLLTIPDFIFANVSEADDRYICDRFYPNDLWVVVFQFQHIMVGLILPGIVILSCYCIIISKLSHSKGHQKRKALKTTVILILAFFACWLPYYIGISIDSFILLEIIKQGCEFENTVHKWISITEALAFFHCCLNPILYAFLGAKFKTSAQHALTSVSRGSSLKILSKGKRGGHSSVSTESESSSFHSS
Chain of Atypical chemokine receptor 3 (Homo sapiens, UniProt P25106, S198R) (P25106 whole entry S198R): as the sequence (P25106 whole entry D179N) above, with N179D, S198R counted along it
Chain of Atypical chemokine receptor 3 (Homo sapiens, UniProt P25106, D275N) (P25106 whole entry D275N): as the sequence (P25106 whole entry D179N) above, with N179D, D275N counted along it

Consider `C[C@@H]1NC(=O)[C@@H](Cc2ccc(O)cc2)NC(=O)[C@@H]2CCCN2C(=O)[C@H](Cc2ccc3ccccc3c2)NC(=O)[C@H](CCCNC(=N)N)N(C)C1=O`, for which the results for the IC50 in experiment [1] and in experiment [2] were 16 µM and more than 30 µM, respectively.
`N=C(N)NCCC[C@@H]1NC(=O)[C@H](Cc2ccc(O)cc2)NC(=O)[C@@H]2CCCN2C(=O)[C@H](Cc2ccc3ccccc3c2)NC(=O)[C@H](CCCNC(=N)N)NC1=O`: the IC50 in experiment [1] and in experiment [2] was more than 30 µM in each case.
`CN1C(=O)[C@@H]2CCCN2C(=O)[C@H](Cc2ccc3ccccc3c2)NC(=O)[C@H](CCCNC(=N)N)NC(=O)[C@H](CCCNC(=N)N)NC(=O)[C@H]1Cc1ccc(O)cc1`: the figures for the IC50 in experiment [1] and in experiment [2] were 18 µM and more than 30 µM, respectively.
As to `C[C@H]1NC(=O)[C@@H]2CCCN2C(=O)[C@H](Cc2ccc3ccccc3c2)NC(=O)[C@H](CCCNC(=N)N)N(C)C(=O)[C@H](CCCNC(=N)N)NC1=O`, the 50% inhibitory concentration (IC50) in experiment [1] and in experiment [2] was more than 30 µM in each case.
For the molecule `N=C(N)NCCC[C@@H]1NC(=O)[C@H](CCCNC(=N)N)NC(=O)[C@@H](Cc2ccc(O)cc2)NC(=O)CCNC(=O)[C@H](Cc2ccc3ccccc3c2)NC1=O` (cyclo([2Nal][βAla][dY]RR)), the results for the IC50 in experiment [1] and in experiment [2] were more than 30 µM and 6 µM, respectively.
Turning to `C[C@@H]1NC(=O)[C@H](Cc2ccc3ccccc3c2)NC(=O)[C@H](CCCNC(=N)N)NC(=O)[C@H](CCCNC(=N)N)NC(=O)[C@@H](Cc2ccc(O)cc2)NC1=O` (cyclo([2Nal]A[dY]RR)), the IC50 in experiment [1] came out at 18 µM; in experiment [2] it was 23 µM.
On to `CN1C(=O)[C@H](CCCNC(=N)N)NC(=O)[C@H](CCCNC(=N)N)NC(=O)[C@@H](Cc2ccc(O)cc2)NC(=O)[C@@H]2CCCN2C(=O)[C@@H]1Cc1ccc2ccccc2c1`, for which the values for the concentration for half-maximal inhibition (IC50) in experiment [1] and in experiment [2] were 3.4 µM and more than 30 µM, respectively.
Turning to `C[C@H]1C(=O)N[C@@H](Cc2ccc3ccccc3c2)C(=O)N2CCC[C@H]2C(=O)N[C@H](Cc2ccc(O)cc2)C(=O)N[C@@H](CCCNC(=N)N)C(=O)N1C`, the values for the concentration for half-maximal inhibition (IC50) in experiment [1] and in experiment [2] were 11 µM and more than 30 µM, respectively.
Take `CN1C(=O)[C@H](CCCNC(=N)N)NC(=O)[C@@H](Cc2ccc(O)cc2)NC(=O)[C@@H]2CCCN2C(=O)[C@H](Cc2ccc3ccccc3c2)NC(=O)[C@H]1CCCNC(=N)N`: the IC50 in experiment [1] was 4.6 µM; in experiment [2], more than 30 µM.
Take `N=C(N)NCCC[C@@H]1NC(=O)[C@H](CCCNC(=N)N)NC(=O)[C@@H](Cc2ccc(O)cc2)NC(=O)[C@H]2CCCCN2C(=O)[C@H](Cc2ccc3ccccc3c2)NC1=O` (cyclo([2Nal][dPip][dY]RR)): the IC50 in experiment [1] and in experiment [2] was more than 30 µM in each case.
With `N=C(N)NCCC[C@@H]1NC(=O)[C@H](CCCNC(=N)N)NC(=O)[C@@H](Cc2ccc(O)cc2)NC(=O)[C@@H]2CCCN2C(=O)[C@@H](Cc2ccc3ccccc3c2)NC1=O`, the IC50 in experiment [1] and in experiment [2] was more than 30 µM each time.
With `N=C(N)NCCC[C@@H]1NC(=O)[C@@H](Cc2ccc(O)cc2)NC(=O)[C@@H]2CCCN2C(=O)[C@H](Cc2ccc3ccccc3c2)NC(=O)[C@@H](CCCNC(=N)N)NC1=O`, the IC50 in experiment [1] and in experiment [2] was more than 30 µM in each case.
Consider `CN1C(=O)[C@@H](Cc2ccc(O)cc2)NC(=O)[C@@H]2CCCN2C(=O)[C@H](Cc2ccc3ccccc3c2)NC(=O)[C@H](CCCNC(=N)N)NC(=O)[C@H]1CCCNC(=N)N`, for which the concentration for half-maximal inhibition (IC50) is 13 µM in experiment [1] and more than 30 µM in experiment [2].
`CC[C@H](C)[C@@H]1NC(=O)[C@H]([C@@H](C)O)NC(=O)[C@H]2CCCN2C(=O)[C@H](Cc2ccc3ccccc3c2)NC(=O)[C@H](CCCNC(=N)N)NC(=O)[C@@H](CCCNC(=N)N)NC1=O` (cyclo([2Nal][dP]TI[dR]R)) came in with an IC50 in experiment [1] of 1.7 µM. In addition, the EC50 in experiment [3] (read-out: EC50) is 0.036 µM; in experiment [3] (read-out: pEC50 (converted)), 0.0316 µM.
For `C[C@H]1NC(=O)[C@H](Cc2ccc3ccccc3c2)NC(=O)[C@H](CCCNC(=N)N)NC(=O)[C@H](CCCNC(=N)N)NC(=O)[C@@H](Cc2ccc(O)cc2)NC1=O` (cyclo([dY]RR[2Nal][dA])), the IC50 is more than 30 µM in experiment [1] and 2.2 µM in experiment [2].
Turning to `CN1C(=O)[C@H](CCCNC(=N)N)NC(=O)[C@H](CCCNC(=N)N)NC(=O)[C@@H](Cc2ccc(O)cc2)NC(=O)[C@@H]2CCCN2C(=O)[C@H]1Cc1ccc2ccccc2c1`, the IC50 in experiment [1] and in experiment [2] was more than 30 µM each time.
As to `CN1C(=O)[C@@H](Cc2ccc(O)cc2)NC(=O)[C@@H]2CCCN2C(=O)[C@H](Cc2ccc3ccccc3c2)NC(=O)[C@H](CCCNC(=N)N)NC(=O)[C@@H]1CCCNC(=N)N`, the 50% inhibitory concentration (IC50) in experiment [1] is 2.4 µM; in experiment [2], more than 30 µM.
With `C[C@@H]1C(=O)N[C@H](Cc2ccc(O)cc2)C(=O)N[C@@H](CCCNC(=N)N)C(=O)N[C@@H](CCCNC(=N)N)C(=O)N[C@@H](Cc2ccc3ccccc3c2)C(=O)N1C`, the IC50 in experiment [1] is more than 30 µM; in experiment [2], 4.6 µM.
The like results for `C[C@@H]1NC(=O)[C@H](CCCNC(=N)N)N(C)C(=O)[C@H](CCCNC(=N)N)NC(=O)[C@@H](Cc2ccc(O)cc2)NC(=O)[C@@H]2CCCN2C1=O` were, in that order, more than 30 µM and more than 30 µM.
For `N=C(N)NCCC[C@@H]1NC(=O)[C@H](CCCNC(=N)N)NC(=O)[C@@H](Cc2ccc(O)cc2)NC(=O)[C@@H]2CCCN2C(=O)[C@H](Cc2ccc3ccccc3c2)NC1=O`, the EC50 in experiment [4] (read-out: EC50) was 3.5 µM; in experiment [4] (read-out: pEC50 (converted)), 3.98 µM; in experiment [3] (read-out: EC50), 0.074 µM; in experiment [5], 0.36 µM; in experiment [6] it was 1.5 µM; in experiment [7] (read-out: EC50), 0.19 µM. The EC50 in experiment [7] (read-out: pEC50 (converted)) was 0.126 µM. The results for the IC50 in experiment [1] and in experiment [2] were 1.5 µM and more than 30 µM, respectively.
In experiment [1], `N=C(N)NCCC[C@@H]1NC(=O)[C@H](CCCNC(=N)N)NC(=O)[C@@H](Cc2ccc(O)cc2)NC(=O)CNC(=O)[C@H](Cc2ccc3ccccc3c2)NC1=O` came in with an IC50 of more than 30 µM. Moreover, the EC50 is 2.4 µM in experiment [3] (read-out: EC50) and 2 µM in experiment [3] (read-out: pEC50 (converted)).
For `N=C(N)NCCC[C@@H]1NC(=O)[C@H](CCCNC(=N)N)NC(=O)[C@@H](Cc2ccc(O)cc2)NC(=O)[C@@H]2CCCCN2C(=O)[C@H](Cc2ccc3ccccc3c2)NC1=O` (cyclo([2Nal][Pip][dY]RR)), the results for the IC50 in experiment [1] and in experiment [2] were 13 µM and more than 30 µM, respectively.
For `C[C@H]1C(=O)N[C@H](Cc2ccc(O)cc2)C(=O)N[C@@H](CCCNC(=N)N)C(=O)N[C@@H](CCCNC(=N)N)C(=O)N[C@@H](Cc2ccc3ccccc3c2)C(=O)N1C`, in that order: 15 µM and more than 30 µM.
In the case of `N=C(N)NCCC[C@@H]1NC(=O)[C@H](CCCNC(=N)N)NC(=O)[C@@H](Cc2ccc(O)cc2)NC(=O)[C@H]2CCCN2C(=O)[C@H](Cc2ccc3ccccc3c2)NC1=O`, the half-inhibitory concentration (IC50) in experiment [1] and in experiment [2] was more than 30 µM throughout.
As for `N=C(N)NCCC[C@@H]1NC(=O)[C@@H](CCCNC(=N)N)NC(=O)[C@@H](Cc2ccc(O)cc2)NC(=O)[C@@H]2CCCN2C(=O)[C@H](Cc2ccc3ccccc3c2)NC1=O`, the IC50 was 4.6 µM in experiment [1] and more than 30 µM in experiment [2].
In the case of `CN1C(=O)[C@H](CCCNC(=N)N)NC(=O)[C@@H](Cc2ccc(O)cc2)NC(=O)[C@@H]2CCCN2C(=O)[C@H](Cc2ccc3ccccc3c2)NC(=O)[C@@H]1CCCNC(=N)N`, the EC50 was 2 µM in experiment [4] (read-out: EC50); 0.095 µM in experiment [3] (read-out: EC50); 0.36 µM in experiment [5]; 0.65 µM in experiment [6]; 0.24 µM in experiment [7] (read-out: EC50); 0.158 µM in experiment [7] (read-out: pEC50 (converted)). Also, the IC50 is 0.8 µM in experiment [1] and more than 30 µM in experiment [2].
With `CN1C(=O)[C@@H]2CCCN2C(=O)[C@H](Cc2ccc3ccccc3c2)NC(=O)[C@H](CCCNC(=N)N)NC(=O)[C@H](CCCNC(=N)N)NC(=O)[C@@H]1Cc1ccc(O)cc1`, the IC50 in experiment [1] is 23 µM; in experiment [2], more than 30 µM.
